Test results published in ChEMBL document CHEMBL4680268, “Pharmacomodulations of the benzoyl-thiosemicarbazide scaffold reveal antimicrobial agents targeting d-alanyl-d-alanine ligase in bacterio” (Eur J Med Chem, 2020).
Converted amounts (≈) assume the structure as drawn. The source made the active and inactive calls. The calls are words filed in the database; no cut-off is given here.

Tests used:
[1] = Inhibition of recombinant Enterococcus faecalis C-terminal His6-tagged DdlB expressed in Escherichia coli LMG194 using D-Ala as substrate preincubated with enzyme for 30 mins followed by substrate addition and measured after 20 mins by malachite green based colorimetric analysis
Outline: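 DdlB (20 mg/L) malachite green phosphate assay: enzyme, inhibitor and 500 µM ATP preincubated 30 min at 30 °C in Tris-HCl pH 7.4 buffer with MgCl₂, KCl and 10% DMSO, then 1 mM D-Ala for 20 min; A650 read. IC₅₀ from 11 concentrations, also run with 0.01% Triton X-100; mean ± SD of triplicates, n ≥ 2; EC₅₀ given where maximal inhibition stayed below 50%.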

[2] = test system: Staphylococcus aureus; experiment: Antibacterial activity against Staphylococcus aureus ATCC 25923 assessed as reduction in bacterial growth incubated for 18 to 24 hrs by broth microdilution method; format: functional; conditions: time 18-24 hrs
[3] = test system: Enterococcus faecalis; experiment: Antibacterial activity against Enterococcus faecalis ATCC 29212 assessed as reduction in bacterial growth incubated for 18 to 24 hrs by broth microdilution method; format: functional; conditions: time 18-24 hrs
[4] = test system: Staphylococcus aureus; experiment: Antibacterial activity against hospital-acquired methicillin/ciprofloxacin and moxifloxacin resistant Staphylococcus aureus SA481 assessed as reduction in bacterial growth incubated for 18 to 24 hrs by broth microdilution method; format: functional; conditions: time 18-24 hrs
Outline: (§1)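 Broth microdilution in cation-adjusted Mueller-Hinton broth per CLSI; inoculum 10⁶ bacteria/mL. Two-fold serial dilutions, compound in broth with 5% DMSO mixed 1:1 with bacterial suspension, giving 2.5% DMSO final. Top concentration 0.1, 0.4 or 0.8 mM depending on solubility. Incubated 18–24 h at 37 °C. MIC = lowest concentration preventing visible growth.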

[5] = test system: Enterococcus faecalis; experiment: Inhibition of recombinant Enterococcus faecalis C-terminal His6-tagged DdlB expressed in Escherichia coli LMG194 assessed as residual activity using D-Ala as substrate at 100 uM preincubated with enzyme for 30 mins followed by substrate addition and measured after 20 mins by malachite green based colorimetric analysis relative to control; conditions: time 50.0 min
Outline: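 Purified E. faecalis His-tagged DdlB (20 mg/L) preincubated 30 min at 30 °C with 100 µM compound and 500 µM ATP in 20 mM Tris-HCl pH 7.4, 10 mM MgCl₂, 10 mM KCl, 10% DMSO; 1 mM D-Ala added, 20 min at 30 °C. Phosphate detected with malachite green reagent, A650 after 25 min dark; residual activity versus no-inhibitor control, triplicate.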

[6] = test system: Klebsiella pneumoniae; experiment: Antibacterial activity against Klebsiella pneumoniae ATCC700603 assessed as reduction in bacterial growth incubated for 18 to 24 hrs by broth microdilution method; format: functional, organism-based; conditions: 700603, time 18-24 hrs
Outline: (§2)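 Microdilution in cation-adjusted Mueller-Hinton broth per CLSI; two-fold compound series in CAMHB with 5% DMSO mixed 1:1 with bacterial suspension, giving 10⁶ bacteria/mL inoculum and 2.5% DMSO final. Top concentrations 0.1, 0.4 or 0.8 mM depending on solubility. Incubated 18–24 h at 37 °C; MIC read as lowest concentration preventing visible growth.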

[7] = test system: Escherichia coli; experiment: Antibacterial activity against Escherichia coli ATCC 25922 assessed as reduction in bacterial growth incubated for 18 to 24 hrs by broth microdilution method; format: functional, organism-based; conditions: time 18-24 hrs; outline: as §2
[8] = test system: Pseudomonas aeruginosa; experiment: Antibacterial activity against Pseudomonas aeruginosa PAO1 assessed as reduction in bacterial growth incubated for 18 to 24 hrs by broth microdilution method; format: functional, organism-based; conditions: time 18-24 hrs; outline: as §2
[9] = test system: Enterococcus faecalis; experiment: Antibacterial activity against vancomycin resistant Enterococcus faecalis BM4390 harboring VanB mutant with inactive Ddl and constitutive expression of D-Ala-D-Lac assessed as reduction in bacterial growth incubated for 18 to 24 hrs by broth microdilution method; format: functional; conditions: time 18-24 hrs; outline: as §1
[10] = test system: Enterococcus faecalis; experiment: Antibacterial activity against vancomycin resistant Enterococcus faecalis JH2-2::C1 harboring constitutive expression of Ddl and vanB ligase assessed as reduction in bacterial growth incubated for 18 to 24 hrs by broth microdilution method; format: functional; conditions: time 18-24 hrs; outline: as §1
[11] = test system: Enterococcus faecalis; experiment: Antibacterial activity against vancomycin resistant Enterococcus faecalis BM4575 harboring VanE genotype, constitutive expression of Ddl and VanE D-Ala-D-Ser ligase assessed as reduction in bacterial growth incubated for 18 to 24 hrs by broth microdilution method; format: functional; conditions: time 18-24 hrs; outline: as §1
[12] = test system: Staphylococcus aureus; experiment: Antibacterial activity against methicillin resistant and vancomycin intermediate resistant Staphylococcus aureus MU50 assessed as reduction in bacterial growth incubated for 18 to 24 hrs by broth microdilution method; format: functional; conditions: time 18-24 hrs; outline: as §1
[13] = test system: Staphylococcus aureus; experiment: Antibacterial activity against methicillin and linezolid resistant Staphylococcus aureus NRS119 assessed as reduction in bacterial growth incubated for 18 to 24 hrs by broth microdilution method; format: functional; conditions: time 18-24 hrs; outline: as §1
[14] = test system: Staphylococcus aureus; experiment: Antibacterial activity against community-acquired methicillin and erythromycin resistant Staphylococcus aureus SA325 assessed as reduction in bacterial growth incubated for 18 to 24 hrs by broth microdilution method; format: functional; conditions: time 18-24 hrs; outline: as §1
[15] = test system: Staphylococcus aureus; experiment: Antibacterial activity against hospital-acquired vancomycin resistant Staphylococcus aureus VRS-1 assessed as reduction in bacterial growth incubated for 18 to 24 hrs by broth microdilution method; format: functional; conditions: time 18-24 hrs; outline: as §1

MIC [2] [µM] | MIC [3] [µM] | Activity [5] [%] | SMILES | IC50 [1] [nM] | MIC [4] [µM] | Activity [6] | Activity [7] | Activity [8] | MIC [9] [µM] | MIC [10] [µM] | MIC [11] [µM] | MIC [12] [µM] | MIC [13] [µM] | MIC [14] [µM] | MIC [15] [µM]
> 800 | > 800 |  | Oc1ccccc1-c1n[nH]c(=S)n1-c1ccc(F)cc1 | 60000 |  |  |  |  |  |  |  |  |  |  | 
> 100 | > 100 | > 100 | Oc1ccccc1-c1nnc(Nc2ccc(Cl)c(Cl)c2)s1 |  |  |  |  |  |  |  |  |  |  |  | 
> 800 | > 800 | > 50 | COc1ccc(O)c(-c2n[nH]c(=S)n2-c2ccccc2)c1 | 133000 |  |  |  |  |  |  |  |  |  |  | 
> 800 | > 800 | > 100 | Oc1ccccc1/N=C(/S)Nc1ccccc1 |  |  |  |  |  |  |  |  |  |  |  | 
400 (≈ 129 µg/mL) | 400 (≈ 129 µg/mL) | > 50 | O=C(NNC(=S)Nc1ccc(F)c(F)c1)c1ccccc1O | 920 |  | inactive | inactive | inactive |  |  |  |  |  |  | 
> 400 | > 400 | > 50 | Oc1ccccc1/C=N/NC(=S)Nc1ccccc1 | 2600 |  |  |  |  |  |  |  |  |  |  | 

The remaining lines, values behind:

SMILES | MIC [2] [µM] | MIC [3] [µM] | Activity [5] [%] | IC50 [1] [nM] | MIC [4] [µM] | Activity [6] | Activity [7] | Activity [8] | MIC [9] [µM] | MIC [10] [µM] | MIC [11] [µM] | MIC [12] [µM] | MIC [13] [µM] | MIC [14] [µM] | MIC [15] [µM]
O=C(O)c1cn(C2CC2)c2cc(N3CCNCC3)c(F)cc2c1=O [CIPROFLOXACIN] |  |  |  |  | 770 (≈ 255 µg/mL) |  |  |  |  |  |  |  |  |  | 
O=C(NNC(=S)Nc1ccccc1)c1ccccc1O | 800 (≈ 230 µg/mL) | > 800 |  | 740 | 800 (≈ 230 µg/mL) | inactive | inactive | inactive | > 800 | > 800 | > 800 | 800 (≈ 230 µg/mL) | > 800 | 800 (≈ 230 µg/mL) | 800 (≈ 230 µg/mL)
Fc1ccc2c(c1F)Oc1ccccc1-c1n[nH]c(=S)n1-2 | > 400 | > 400 | > 100 |  |  |  |  |  |  |  |  |  |  |  | 
O=C(NNC(=S)Nc1ccc(F)c(F)c1F)c1ccccc1O | 200 (≈ 68.3 µg/mL) | 200 (≈ 68.3 µg/mL) |  | 640 | 400 (≈ 137 µg/mL) | inactive | inactive | inactive | > 400 | > 400 | 400 (≈ 137 µg/mL) | 400 (≈ 137 µg/mL) | 400 (≈ 137 µg/mL) | 400 (≈ 137 µg/mL) | 400 (≈ 137 µg/mL)
CC(=O)NC[C@H]1CN(c2ccc(N3CCOCC3)c(F)c2)C(=O)O1 [LINEZOLID] |  |  |  |  |  |  |  |  |  |  |  | 3 (≈ 1.01 µg/mL) | 190 (≈ 64.1 µg/mL) |  | 
S=c1[nH]nc(-c2ccccc2)n1-c1ccc(Cl)c(Cl)c1 | > 100 | > 100 | > 100 |  |  |  |  |  |  |  |  |  |  |  | 
O=C(NNC(=S)Nc1ccc(C(F)(F)F)cc1)c1ccccc1O | 50 (≈ 17.8 µg/mL) | 50 (≈ 17.8 µg/mL) |  | 630 | 100 (≈ 35.5 µg/mL) | inactive | inactive | inactive | > 100 | 100 (≈ 35.5 µg/mL) | 100 (≈ 35.5 µg/mL) | 100 (≈ 35.5 µg/mL) | 100 (≈ 35.5 µg/mL) | 100 (≈ 35.5 µg/mL) | 100 (≈ 35.5 µg/mL)
O=C(NC(=S)NNC(=O)c1ccccc1O)c1ccccc1 | 100 (≈ 31.5 µg/mL) | 100 (≈ 31.5 µg/mL) | > 50 | 810 | 100 (≈ 31.5 µg/mL) | inactive | inactive | inactive | > 100 | > 100 | > 100 | > 100 | > 100 | 100 (≈ 31.5 µg/mL) | 100 (≈ 31.5 µg/mL)
O=C(NNC(=S)Nc1ccc(F)cc1)c1ccccc1O | > 100 | 200 (≈ 61.1 µg/mL) |  | 890 | > 100 | inactive | inactive | inactive | > 100 | > 100 | > 100 | > 100 | > 100 | > 100 | > 100
